In ChEMBL document CHEMBL1136635, “Modification of the N-terminus of peptidomimetic protein tyrosine phosphatase 1B (PTP1B) inhibitors: identification of analogues with cellular activity” (Bioorg Med Chem Lett, 2003):

Columns and labels:
[1] = target: Receptor-type tyrosine-protein phosphatase F (Homo sapiens) (UniProt P10586); experiment: Inhibitory activity against phosphatase (LAR) at a concentration of 100 uM
Procedure, shortened: (§1)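 Purified recombinant human enzyme constructs; PTP1B is a C-terminally truncated soluble form, tested alongside LAR and SHP-2. Activity is read as the initial rate of p-nitrophenyl phosphate (pNPP) hydrolysis and reported as percent inhibition. PTP1B is tested at 100, 10 and 1 µM, or 10 and 1 µM in the salicylate series; LAR and SHP-2 at 100 µM.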

[2] = Uptake of 2-DOG (2-deoxyglucose) into L6 myocytes in the presence of half-maximal concentration of insulin at 100 uM; format: functional, Rattus norvegicus
Procedure, shortened: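 L6 myotubes are exposed to compound at 100 µM with 10 nM insulin, a dose eliciting about 50% of maximal uptake. The initial rate of 2-[3H]deoxyglucose uptake is measured, with L-[14C]glucose marking extracellular space, and normalized to recovered lysate protein. Net insulin-dependent transport with inhibitor is expressed as a percent of that without inhibitor.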

[3] = target: T1, Tyrosine-protein phosphatase non-receptor type 11 (Homo sapiens) (UniProt Q06124); experiment: Inhibition of recombinant human phosphatase (SHP-2) at a concentration of 100 uM; procedure, shortened: as §1
T1 sequence (whole entry): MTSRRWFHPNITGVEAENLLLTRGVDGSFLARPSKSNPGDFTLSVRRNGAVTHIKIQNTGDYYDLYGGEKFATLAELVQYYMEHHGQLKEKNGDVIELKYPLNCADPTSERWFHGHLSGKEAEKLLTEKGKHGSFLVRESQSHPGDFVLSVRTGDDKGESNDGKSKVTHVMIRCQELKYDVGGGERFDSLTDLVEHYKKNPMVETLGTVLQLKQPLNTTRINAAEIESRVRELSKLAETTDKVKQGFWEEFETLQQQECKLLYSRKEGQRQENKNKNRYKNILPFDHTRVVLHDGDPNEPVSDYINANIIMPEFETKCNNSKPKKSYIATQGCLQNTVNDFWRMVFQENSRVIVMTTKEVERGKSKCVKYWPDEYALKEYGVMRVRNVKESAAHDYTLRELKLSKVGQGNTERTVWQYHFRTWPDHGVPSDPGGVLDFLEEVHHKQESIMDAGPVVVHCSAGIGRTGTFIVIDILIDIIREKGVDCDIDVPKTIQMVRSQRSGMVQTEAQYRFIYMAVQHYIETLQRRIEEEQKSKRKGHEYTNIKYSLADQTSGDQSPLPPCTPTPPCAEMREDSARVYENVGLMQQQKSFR

[4] = target: T2, Tyrosine-protein phosphatase non-receptor type 1 (Homo sapiens) (UniProt P18031); experiment: Inhibitory activity against human protein tyrosine phosphatase 1B (PTP1B) at a concentration of 1 uM; procedure, shortened: as §1
T2 sequence (whole entry): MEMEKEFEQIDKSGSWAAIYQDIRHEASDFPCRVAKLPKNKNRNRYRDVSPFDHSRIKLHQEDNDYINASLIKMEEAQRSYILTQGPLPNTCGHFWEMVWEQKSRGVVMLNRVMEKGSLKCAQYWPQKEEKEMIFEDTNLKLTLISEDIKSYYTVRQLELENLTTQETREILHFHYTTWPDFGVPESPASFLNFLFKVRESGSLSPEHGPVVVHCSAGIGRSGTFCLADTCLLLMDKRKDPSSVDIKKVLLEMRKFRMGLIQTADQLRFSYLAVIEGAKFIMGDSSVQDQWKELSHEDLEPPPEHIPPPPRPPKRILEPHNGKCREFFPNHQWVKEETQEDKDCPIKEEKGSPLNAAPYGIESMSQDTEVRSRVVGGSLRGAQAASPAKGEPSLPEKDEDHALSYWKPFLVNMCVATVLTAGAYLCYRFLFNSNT

[5] = target: T2, Tyrosine-protein phosphatase non-receptor type 1 (Homo sapiens); experiment: Inhibitory activity against human protein tyrosine phosphatase 1B (PTP1B) at a concentration of 10 uM; procedure, shortened: as §1
[6] = target: T2, Tyrosine-protein phosphatase non-receptor type 1 (Homo sapiens); experiment: Inhibitory activity against human protein tyrosine phosphatase 1B (PTP1B) at a concentration of 100 uM; procedure, shortened: as §1

Receptor-type tyrosine-protein phosphatase F (Homo sapiens), sequence (P10586 whole entry, the tested form may be a part): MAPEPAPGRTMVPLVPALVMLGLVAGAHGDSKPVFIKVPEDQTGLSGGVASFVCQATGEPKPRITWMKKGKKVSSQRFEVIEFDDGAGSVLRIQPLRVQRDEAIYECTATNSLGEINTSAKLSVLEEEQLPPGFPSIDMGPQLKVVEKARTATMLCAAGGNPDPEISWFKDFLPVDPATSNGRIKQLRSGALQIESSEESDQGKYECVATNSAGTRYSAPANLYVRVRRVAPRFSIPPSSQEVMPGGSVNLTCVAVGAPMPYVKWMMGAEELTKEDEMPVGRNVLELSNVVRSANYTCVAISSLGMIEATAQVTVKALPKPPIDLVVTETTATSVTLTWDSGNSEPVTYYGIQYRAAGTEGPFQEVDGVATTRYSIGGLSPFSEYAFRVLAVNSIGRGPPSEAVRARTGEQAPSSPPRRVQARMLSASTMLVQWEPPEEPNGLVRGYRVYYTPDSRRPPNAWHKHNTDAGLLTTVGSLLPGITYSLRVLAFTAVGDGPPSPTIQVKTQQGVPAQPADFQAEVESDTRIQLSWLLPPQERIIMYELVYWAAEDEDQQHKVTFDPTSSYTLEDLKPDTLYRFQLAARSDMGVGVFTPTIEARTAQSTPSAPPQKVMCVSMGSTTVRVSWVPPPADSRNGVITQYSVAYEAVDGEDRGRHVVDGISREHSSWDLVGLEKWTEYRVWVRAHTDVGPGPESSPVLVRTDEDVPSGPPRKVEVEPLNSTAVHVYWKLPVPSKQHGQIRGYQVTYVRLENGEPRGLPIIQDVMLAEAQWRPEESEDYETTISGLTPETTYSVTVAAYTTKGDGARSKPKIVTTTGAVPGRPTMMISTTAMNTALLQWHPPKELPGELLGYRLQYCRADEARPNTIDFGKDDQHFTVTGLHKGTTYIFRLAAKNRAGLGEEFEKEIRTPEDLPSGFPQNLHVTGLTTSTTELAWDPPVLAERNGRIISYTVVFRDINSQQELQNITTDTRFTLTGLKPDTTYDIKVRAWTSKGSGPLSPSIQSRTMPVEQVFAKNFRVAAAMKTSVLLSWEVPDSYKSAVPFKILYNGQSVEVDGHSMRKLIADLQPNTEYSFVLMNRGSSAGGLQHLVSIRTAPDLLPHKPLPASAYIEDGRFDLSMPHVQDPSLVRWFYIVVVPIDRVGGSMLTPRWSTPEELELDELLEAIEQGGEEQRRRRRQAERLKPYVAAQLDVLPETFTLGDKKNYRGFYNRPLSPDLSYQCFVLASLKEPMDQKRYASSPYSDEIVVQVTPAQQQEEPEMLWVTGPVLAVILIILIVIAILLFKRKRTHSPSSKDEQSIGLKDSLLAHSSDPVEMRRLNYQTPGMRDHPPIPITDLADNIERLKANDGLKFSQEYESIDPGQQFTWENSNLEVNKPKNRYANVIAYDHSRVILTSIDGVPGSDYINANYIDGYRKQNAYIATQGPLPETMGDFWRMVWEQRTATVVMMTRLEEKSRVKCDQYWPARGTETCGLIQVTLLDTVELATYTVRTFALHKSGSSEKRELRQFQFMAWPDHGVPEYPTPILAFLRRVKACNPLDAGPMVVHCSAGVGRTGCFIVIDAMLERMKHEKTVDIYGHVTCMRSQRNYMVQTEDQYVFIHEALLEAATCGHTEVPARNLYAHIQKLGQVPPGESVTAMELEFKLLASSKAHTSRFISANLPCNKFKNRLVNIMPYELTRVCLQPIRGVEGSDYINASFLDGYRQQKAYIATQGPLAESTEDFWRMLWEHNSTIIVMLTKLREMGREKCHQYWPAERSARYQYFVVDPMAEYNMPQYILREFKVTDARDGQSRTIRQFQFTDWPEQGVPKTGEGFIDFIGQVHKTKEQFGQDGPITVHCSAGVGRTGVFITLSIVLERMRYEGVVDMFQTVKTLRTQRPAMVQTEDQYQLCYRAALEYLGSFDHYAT

Structure (SMILES)	inhibition [1] [%]	inhibition [3] [%]	inhibition [4] [%]	inhibition [5] [%]	inhibition [6] [%]	Control Uptake [2] [%]
CCCCCNC(=O)[C@H](Cc1ccc(OC(C(=O)O)C(=O)O)cc1)NC(=O)[C@H](Cc1ccccc1)NS(C)(=O)=O	0	8	9	40	86	93
CCCCCNC(=O)[C@H](Cc1ccc(OCC(=O)O)c(C(=O)O)c1)NC(=O)[C@H](CCOCOC)NC(=O)OC(C)(C)C	0	6	6	42		113
CCCCCNC(=O)[C@H](Cc1ccc(OC(C(=O)O)C(=O)O)cc1)NC(=O)[C@H](Cc1cccc2ccccc12)NC(=O)OC(C)(C)C	34	8	3	33	86	84
CCCCCNC(=O)[C@H](Cc1ccc(OCC(=O)O)c(C(=O)O)c1)NC(=O)[C@H](Cc1ccc(O)cc1)NC(=O)OC(C)(C)C	0	5	32	81		115
CCCCCNC(=O)[C@H](Cc1ccc(OCC(=O)O)c(C(=O)O)c1)NC(=O)[C@H](Cc1ccccc1)NC(=O)CCNS(C)(=O)=O	10	25	15	73		81
CCCCCNC(=O)[C@H](Cc1ccc(OCC(=O)O)c(C(=O)O)c1)NC(=O)[C@H](C)NC(=O)OC(C)(C)C	4	5	8	43		76
CCCCCNC(=O)[C@H](Cc1ccc(OC(C(=O)O)C(=O)O)cc1)NC(=O)[C@H](CC(C)C)NC(=O)OC(C)(C)C	3	5	4	24	76	84
CCCCCNC(=O)[C@H](Cc1ccc(OC(C(=O)O)C(=O)O)cc1)NC(=O)[C@H](Cc1ccc(O)cc1)NC(=O)OC(C)(C)C	0	5	10	50	90	96
CCCCCNC(=O)[C@H](Cc1ccc(OC(C(=O)O)C(=O)O)cc1)NC(=O)[C@H](Cc1ccc2ccccc2c1)NC(=O)OC(C)(C)C	4	3	3	29	90	62
CCCCCNC(=O)[C@H](Cc1ccc(OCC(=O)O)c(C(=O)O)c1)NC(=O)[C@H](CO)NC(=O)OC(C)(C)C	1	4	11	41		84
CCCCCNC(=O)[C@H](Cc1ccc(OCC(=O)O)c(C(=O)O)c1)NC(=O)[C@H](Cc1ccccc1)NC(=O)CCNC(=O)OC(C)(C)C	0	19	19	75		88
CCCCCNC(=O)[C@H](Cc1ccc(OCC(=O)O)c(C(=O)O)c1)NC(=O)[C@H](Cc1ccccc1)NC(=O)C[S+]([O-])c1nc[nH]n1 (stereo partly specified)	0	17	40	85		92
CCCCCNC(=O)[C@H](Cc1ccc(OCC(=O)O)c(C(=O)O)c1)NC(=O)[C@H](CCO)NC(=O)OC(C)(C)C	0	8	11	45		74
CCCCCNC(=O)[C@H](Cc1ccc(OCC(=O)O)c(C(=O)O)c1)NC(=O)[C@H](COCOC)NC(=O)OC(C)(C)C	2		16	51		70
CCCCCNC(=O)[C@H](Cc1ccc(OCC(=O)O)c(C(=O)O)c1)NC(=O)[C@H](Cc1ccccc1)NC(=O)CSc1nc[nH]n1	0	6	36	82		80
CCCCCNC(=O)[C@H](Cc1ccc(OCC(=O)O)c(C(=O)O)c1)NC(=O)[C@H](Cc1ccccn1)NC(=O)OC(C)(C)C	2	1	10	50		106
CCCCCNC(=O)[C@H](Cc1ccc(OCC(=O)O)c(C(=O)O)c1)NC(=O)[C@H](Cc1ccccc1)NC(=O)OC(C)(C)C	0					108
CCCCCNC(=O)[C@H](Cc1ccc(OCC(=O)O)c(C(=O)O)c1)NC(=O)[C@H](Cc1ccccc1)NC(=O)CSc1c[nH]nn1	0	5	49	88		86
CCCCCNC(=O)[C@H](Cc1ccc(OCC(=O)O)c(C(=O)O)c1)NC(=O)[C@H](Cc1ccccc1)N1CCCC1=O	0	5	24	71		95

Continued, in another order:

inhibition [1] [%]	inhibition [3] [%]	inhibition [4] [%]	inhibition [5] [%]	inhibition [6] [%]	Structure (SMILES)	Control Uptake [2] [%]
0	27	23	78		CCCCCNC(=O)[C@H](Cc1ccc(OCC(=O)O)c(C(=O)O)c1)NC(=O)[C@H](Cc1ccccc1)NC(=O)CCCO	108
7	34	46	88		CCCCCNC(=O)[C@H](Cc1ccc(OCC(=O)O)c(C(=O)O)c1)NC(=O)[C@H](Cc1ccccc1)NC(=O)Cc1ccc(O)cc1	96
0	38	47	88		CCCCCNC(=O)[C@H](Cc1ccc(OCC(=O)O)c(C(=O)O)c1)NC(=O)[C@H](Cc1ccccc1)NC(=O)Cc1c[nH]c2ccccc12	73
6	32	43	86		CCCCCNC(=O)[C@H](Cc1ccc(OCC(=O)O)c(C(=O)O)c1)NC(=O)[C@H](Cc1ccccc1)NC(=O)Cc1cccc(O)c1	108
0	13	28	77		CCCCCNC(=O)[C@H](Cc1ccc(OCC(=O)O)c(C(=O)O)c1)NC(=O)[C@H](Cc1ccccc1)NC(C)=O	95
0	17	19	70		CCCCCNC(=O)[C@H](Cc1ccc(OCC(=O)O)c(C(=O)O)c1)NC(=O)[C@H](Cc1ccccc1)NC(=O)CCCc1ccccc1	73
0	18	45	87		CCCCCNC(=O)[C@H](Cc1ccc(OCC(=O)O)c(C(=O)O)c1)NC(=O)[C@H](Cc1ccccc1)NC(=O)Cc1ccccc1	73
6	20	39	85		CCCCCNC(=O)[C@H](Cc1ccc(OCC(=O)O)c(C(=O)O)c1)NC(=O)[C@H](Cc1ccccc1)NC(=O)Cc1ccc(C)cc1	77
0	2	37	83		CCCCCNC(=O)[C@H](Cc1ccc(OCC(=O)O)c(C(=O)O)c1)NC(=O)[C@H](Cc1ccccc1)NC(=O)CCOC	89
